Measurements as given in ChEMBL document CHEMBL1134393, “Synthesis and biological activity of analogues of the antidiabetic/antiobesity agent 3-guanidinopropionic acid: discovery of a novel aminoguanidinoacetic acid antidiabetic agent” (2001).

System: not listed separately
Assay: In vivo blood glucose was determined in obese, hyperglycemic, hyperinsulinemic, insulin-resistant KKAy mice after a dose of 500 mg/kg for 4 days
Assay type: functional, Mus musculus
In short: (§1)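 KKAy mice (KK female × Ay male cross) allocated to treatment or control groups (n = 6) after pretest glucose. Compound given in food, equivalent to 500 mg/kg per day for 4 days. Nonfasting blood drawn from the retroorbital sinus; glucose measured by autoanalyzer. Result expressed as treated/control glucose ratio (T/C). Wilcoxon rank sum test applied when T/C < 0.80.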

Row | SMILES | MISS T/C
1 | Nc1cccc[n+]1CCC(=O)[O-] | 1.07
2 | CCc1cc(O)nc(NCCC(=O)O)n1 | 0.96
3 | NC(=O)NCCC(=O)O | 1.06
4 | O=C(O)CCNC1=NCCS1 | 0.85
5 | N=C(N)c1ccc(CC(=O)O)[nH]1 | 1.1
6 | N=C(N)c1cccn1CCC(=O)O | 0.93
7 | N=C(N)NCC(O)C(=O)O (stereo unspecified) | 1.1
8 | N=C(N)NCCc1c[nH]c(S)n1 | 0.8
9 | N=C(N)NCCP(=O)(O)O | 0.81
10 | C/N=C(\N)NCCC(=O)O | 1.02
11 | N=C(N)N[C@H]1CCCC[C@H]1C(=O)O | 0.92
12 | CCCCCC(CC(=O)O)N=C(N)N (stereo unspecified) | 0.88
13 | N=C(N)N[C@H]1CCC[C@@H]1C(=O)O | 0.9
14 | N=C(N)NC(CC(=O)O)c1ccccc1 (stereo unspecified) | 0.95
15 | CNC(CN=C(N)N)C(=O)O.Cl.Cl (stereo unspecified) | 0.96
16 | N=C(N)SCCC(=O)O | 0.53
17 | CCCCCC(CN=C(N)N)C(=O)O (stereo unspecified) | 0.79
18 | CCCCCCN=C(N)NCCC(=O)O | 0.85
19 | N=C(N)S/C=C\C(=O)O [ZAPA] | 0.68
20 | Nc1ccc[n+](CC(=O)O)c1.[Cl-] | 0.94
21 | COC(=O)NC(=N)NCCC(=O)O | 0.88
22 | N=C(N)Nc1ccc(C(=O)O)cc1 [4-GUANIDINO-BENZOIC ACID] | 0.8
23 | N=C(N)NCCc1nnn[nH]1 | 0.94
24 | CC(CN=C(N)N)C(=O)O (stereo unspecified) | 0.86
25 | O=C(O)CCNc1ccccn1 | 0.2

Row | SMILES | MISS T/C
26 | Nc1cccc(CC(=O)O)n1 | 1.08
27 | CC(=O)NC(=N)NCCC(=O)O | 0.88
28 | Cl.NC(N)=NC[C@@H](N)C(=O)O | 0.92
29 | Cl.Cl.N/C(=N\CCC(=O)O)c1ccccc1N | 0.92
30 | N=C(N)NNCC(=O)O | 0.61
31 | O=C(O)CCNc1[nH]cnc2ncnc1-2 | 0.85
32 | O=C(O)CCn1cccn1 | 1.11
33 | CCOC(=O)CCN=C(N)N.Cl | 0.87
34 | C/N=C(\N)SCCC(=O)O.Cl | 0.59
35 | Cl.N=C(N)CSCC(=O)O | 0.92
36 | N=C(N)NCCC[C@H](N)C(=O)O [ARGININE] | 1.02
37 | O=C(O)CCNc1nc2ccccc2[nH]1 | 0.95
38 | N=C(N)NCC(S)C(=O)O (stereo unspecified) | 0.83
39 | Cl.NC(=O)CCN=C(N)N | 0.96
40 | O=C(O)CCNC1=NCCN1 | 0.97
41 | O=C(O)Cc1c[nH]cn1 [IMIDAZOLE ACETIC ACID] | 0.68
42 | N=C(N)N[C@H]1CCCC[C@@H]1C(=O)O | 0.93
43 | N#CN/C(N)=N\CCC(=O)O | 0.92
44 | N=C(N)NOCC(=O)O | 0.83
45 | N/C(=N/CCC(=O)O)N[N+](=O)[O-] | 0.84
46 | Nc1ncnc2nn(CCC(=O)O)cc12 | 1.08
47 | O=C(O)CCn1ccnc1 | 0.81
48 | N=C(N)NCC(Cc1ccccc1)C(=O)O (stereo unspecified) | 0.93
49 | N=C(N)N1CCCC(C(=O)O)C1 (stereo unspecified) | 1
50 | Cl.N=C(N)CCCC(=O)O | 0.93

Row | SMILES | MISS T/C
51 | NC(N)=NC[C@H](N)C(=O)O | 0.35
52 | N=C(N)N[C@H]1CCC[C@H]1C(=O)O | 0.97
53 | N/C(S)=N/CCC(=O)O | 0.99
54 | N=C(N)N1CCCCC1CC(=O)O (stereo unspecified) | 0.91
55 | C/N=C(\NC)SCCC(=O)O.Cl | 1.06
56 | Cl.N=C(N)SCC(=O)O | 0.86
57 | Cl.N=C(N)S/C=C\C(=O)O | 0.95
58 | CN(CCC(=O)O)C(=N)N | 1.02
59 | Cl.N=C(N)NCCC(=O)NO | 1.05
60 | O=C(O)CCNc1nccs1 | 0.99
61 | N=C(N)NCCS(=O)(=O)O | 0.91
62 | Nc1ncnc2c1cnn2CCC(=O)O | 1.27
63 | CSC(=N)NCCC(=O)O | 1.1
64 | CC(=N)NCCC(=O)O | 0.77
65 | N=C(N)c1ccccc1NCCC(=O)O | 0.73
66 | N[C@@H](Cc1c[nH]cn1)C(=O)O [HISTIDINE] | 0.8
67 | N=C(N)NCC(=O)O [GUANIDINO ACETATE] | 0.62
68 | O=C(O)CCNc1nc2ccccc2s1 | 0.87
69 | Cl.N=C(N)NC/C(=N/O)C(=O)O | 0.97
70 | N=C(N)NCCCC(=O)O | 0.8
71 | CC(CC(=O)O)N=C(N)N (stereo unspecified) | 0.77
72 | CN(C)C(=N)SCCC(=O)O.Cl | 1.08
73 | O=C(O)CCNc1ncccn1 | 1.01
74 | Cl.N=C(N)SCCCC(=O)O | 0.87

Target: Sodium- and chloride-dependent creatine transporter 1 (Rattus norvegicus) (UniProt P28570)
Assay: In vitro [14C]- creatine uptake (1 mM) was determined in rat A10 smooth muscle cells at a concentration of (1 mM)

Row | SMILES | Inhibition [%]
75 | CN(CC(=O)O)C(=N)N [CREATINE] | 92

Target: Creatine kinase M-type (Oryctolagus cuniculus) (UniProt P00563)
Assay: In vitro kinase activity (phosphorylation) of creatine kinase was determined

Chain of Creatine kinase M-type (Oryctolagus cuniculus) (P00563 whole entry, looked up): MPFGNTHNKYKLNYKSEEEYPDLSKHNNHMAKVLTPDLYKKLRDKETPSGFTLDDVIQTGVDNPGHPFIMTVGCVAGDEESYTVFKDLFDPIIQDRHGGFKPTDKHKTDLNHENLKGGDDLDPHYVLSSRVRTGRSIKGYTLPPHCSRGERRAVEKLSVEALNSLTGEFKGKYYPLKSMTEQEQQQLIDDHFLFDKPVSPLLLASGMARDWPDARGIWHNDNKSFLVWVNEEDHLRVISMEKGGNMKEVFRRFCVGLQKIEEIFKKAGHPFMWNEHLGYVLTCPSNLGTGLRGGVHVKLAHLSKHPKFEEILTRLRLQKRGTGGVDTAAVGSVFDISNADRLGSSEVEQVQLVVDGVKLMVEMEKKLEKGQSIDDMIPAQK

Row | Activity | SMILES
76 | 0.5 | N=C(N)NNCC(=O)O
77 | 100 | CN(CC(=O)O)C(=N)N [CREATINE]
78 | 5 | N=C(N)NCCC(=O)O [OMPENACLID]

System: not listed separately
Assay: In vivo blood glucose was determined in obese, hyperglycemic, hyperinsulinemic, insulin-resistant […] after a dose of 500 mg/kg for 4 days
Assay type: functional, Mus musculus
In short: as §1

Row | SMILES | MISS T/C
79 | N=C(N)NCCC(=O)O [OMPENACLID] | 0.52

Species on record: Rattus norvegicus
Assay: (§2) In vitro [14C]- creatine uptake (1 mM) was determined in rat A10 smooth muscle cells at a concentration of (1 mM)
Assay type: functional
In short: (§3)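 Rat A10 smooth muscle cells grown in DMEM with 10% FBS and used in log-phase growth. Cells washed, then incubated at 37 °C in Hanks buffer (pH 7.4, 10 mM Hepes, 20 mM glucose, 0.2% fatty-acid-free BSA) with [14C]creatine (1 mM) plus test compound (1 mM) for 30–120 min. Ice-cold washes, NaOH lysis, scintillation counting. Uptake normalised to medium specific activity and extract protein; reported as % inhibition.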

Row | SMILES | Inhibition [%]
80 | N=C(N)NNCC(=O)O | 36

System: A10
Assay: as §2
Assay type: functional
In short: as §3

Row | SMILES | Inhibition [%]
81 | N=C(N)NCCC(=O)O [OMPENACLID] | 97
